In the library only some 3% were active in any assay of this set; here they are far more common.
TAAR1 agonist: human TAAR1 agonism | Q96RJ0 | CHO RD-HGA16 TAAR1, Fluo-8 calcium fluorescence; vehicle wells 0%, saturating PEA agonist 100% | activation, % at 3 µM | 360,000 compounds, 0.99% hits;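 active = activation above the mean activation of all test compounds in the run plus 3 SD, cut at about 38% in these data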
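Test system: RD-HGA16 (CHO) cells co-expressing Gα16 and hTAAR1 / Benchmarks: DMSO vehicle as 0%, PEA at EC100 as 100% / Repeats: no replicates (n 1) / Measure: % activation from peak over basal fluorescence ratio, DMSO-to-PEA scaled / Timing: 17-24 h plating, Fluo-8 75 min 37 °C, 30 min RT / Technique: kinetic Fluo-8 calcium fluorescence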
M4 PAM: positive allosteric modulators of human muscarinic M4 receptor; 360,000 compounds, 0.4% hits; P08173; CHO-K1 hM4/Gqi5, Fluo-8 calcium fluorescence, ACh EC20; 0% = ACh EC20, 100% = maximal ACh; activation, % at 3 µM;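 active = activation above its plate's cutoff, the mean activation of sample wells plus 3 SD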
Target sequence (P08173 whole entry, looked up): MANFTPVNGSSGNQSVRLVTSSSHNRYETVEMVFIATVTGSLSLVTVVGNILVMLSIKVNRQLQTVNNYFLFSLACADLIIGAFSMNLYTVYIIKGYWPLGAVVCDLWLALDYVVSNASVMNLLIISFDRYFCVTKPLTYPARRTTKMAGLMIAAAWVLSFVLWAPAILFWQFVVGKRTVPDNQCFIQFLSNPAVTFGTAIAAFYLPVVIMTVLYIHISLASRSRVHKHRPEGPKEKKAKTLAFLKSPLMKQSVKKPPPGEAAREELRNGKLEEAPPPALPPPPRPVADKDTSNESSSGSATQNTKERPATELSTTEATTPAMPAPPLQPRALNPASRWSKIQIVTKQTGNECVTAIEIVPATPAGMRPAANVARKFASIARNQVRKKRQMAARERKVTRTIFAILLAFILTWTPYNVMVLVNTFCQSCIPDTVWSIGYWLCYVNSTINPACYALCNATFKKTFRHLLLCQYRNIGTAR
TAAR1 antagonist: antagonists of human TAAR1 | Q96RJ0 | AID 624466 | CHO RD-HGA16 TAAR1, Fluo-8 calcium fluorescence, antagonist | 360,000 compounds, 1.5% hits | inhibition, % at 3 µM;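 active = inhibition above a per-plate cutoff, the mean inhibition of test compounds on that plate plus 3 SD, cut at about 49% in these data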;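 also: 0% = DMSO plus EC80 beta-PEA response and 100% = DMSO alone without agonist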
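Assay system: RD-HGA16 CHO cells with stable hTAAR1 and Gα16 / Reagent: EC80 β-phenethylamine stimulus / Doses: 3 µM, single point / Timing: dye loading 75 min at 37 °C, then 30 min room temperature / Measured by: Fluo-8 intracellular calcium dye fluorescence, real-time kinetic reads / Controls: vehicle wells and EC80 agonist wells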
M4 ag: CHRM4 agonism in calcium assay | P08173 | AID 624127 | activation, % at 3 µM | 360,000 compounds, 0.14% hits | CHO-K1 hM4/Gqi5, Fluo-8 calcium fluorescence; vehicle 0%, full acetylcholine response 100%;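 active = activation above the run mean over all test wells plus 3 SD, cut at about 32% in these data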;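 also: peak over basal fluorescence ratio per well then scaled between controls; 0% = DMSO wells and 100% = acetylcholine at EC100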
M4 antag: blocks acetylcholine activation of human M4 receptor | 360,000 compounds, 0.73% hits | inhibition, % at 3 µM | P08173 | CHO-hM4 cells, ACh EC80, Fluo-8 calcium fluorescence;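 active = inhibition above its plate's cutoff, the mean inhibition of sample wells plus 3 SD, cut at about 27% in these data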;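 also: 0% = acetylcholine EC80 with DMSO and 100% = DMSO without agonist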
TAAR1 nonsel count: counter-screen for TAAR1 antagonists: nonselective antagonists | shares compounds with TAAR1 antagonist | counterscreen cell line, calcium fluorescence, antagonist mode | inhibition, % at 3 µM | 2,400 compounds, 77% hits; in the data active = inhibition above about 22%;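 also: CHO-Ga16 host cells stimulated with ATP at an EC80 level; 0% = agonist EC80 plus vehicle and 100% = vehicle without agonist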
TAAR1 antag conf: confirmation of human TAAR1 antagonists; shares compounds with TAAR1 antagonist; TAAR1-expressing cells, fluorescence antagonist read-out; inhibition, % at 3 µM; 2,400 compounds, 40% hits; in the data active = inhibition above about 49%;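 also: CHO-Ga16 host cells challenged with agonist PEA near its EC80; 0% = agonist at EC80 plus vehicle and 100% = vehicle with no agonist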
Ga16 ag counter: nonselective Ga16 agonism, counter-screen | shares compounds with TAAR1 antagonist | Ga16-expressing cells, calcium fluorescence, agonist counterscreen | activation, % at 3 µM | 2,400 compounds, 18% hits | AID 651953; in the data active = activation above about 12%;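 also: 0% = vehicle wells and 100% = saturating stimulus response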
TAAR1 ag counter: activates human TAAR1 in antagonist counter-screen. 2,400 compounds, 2% hits. shares compounds with TAAR1 antagonist. hTAAR1 cell line, fluorescence activation, agonist mode. AID 651955. activation, % at 3 µM; in the data active = activation above about 37%;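 also: CHO cells stably expressing TAAR1 with calcium dye readout; 0% = DMSO vehicle and 100% = full agonist response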
An asterisk follows results filed as active; x = not tested or not shown.

SMILES	TAAR1 agonist	M4 PAM	TAAR1 antagonist	M4 ag	M4 antag	TAAR1 nonsel count	TAAR1 antag conf	Ga16 ag counter	TAAR1 ag counter
Cc1onc(-c2c(F)cccc2Cl)c1-c1ncc(-c2ccc(Cl)cc2)o1	1.8	x	0.8	x	x	x	x	x	x
O=C(NCc1cc(C(F)(F)F)ccc1Cl)c1cccc2c1C(=O)c1ccc(N3CCOCC3)cc1S2(=O)=O	17.8	-2.9	60.5*	7.4	3.6	33.2*	49.9*	22.2*	21.8
CCOCCCNC(=O)C(c1ccc(Cl)cc1)N(Cc1cccs1)C(=O)c1ccccn1 (stereo unspecified)	17.6	-13.6	70.5*	21.5	4.3	21.1	38.3	9.2	9.8
Cc1ccc(C)c(CN2CCCN(C(=O)Cn3ncc4c3-c3ccccc3OC4)C2)c1	6.2	-10.8	59.4*	18.6	4.5	22.5*	46.2	11.7*	11.5
CN(C)S(=O)(=O)c1cccc(-c2nn(-c3ccccc3)cc2/C=C2\SC(=S)NC2=O)c1	3.0	-3.3	68.4*	3.4	10.0	58.7*	56.3*	7.9	0.3
O=C(NCc1ccc(F)cc1)C(=O)NCC1OCCN1S(=O)(=O)c1cc(F)ccc1F (stereo unspecified)	0.1	3.5	6.4	0.7	-15.5	x	x	x	x
CCOC(=O)C1=C[C@@H](C(C)(C)C)N(S(=O)(=O)c2ccc([N+](=O)[O-])cc2)[C@H]1c1cccc(Cl)c1	1.7	x	16.9	x	x	x	x	x	x
CCCCCc1c(-c2ccccc2F)ncn1CCc1ccccc1OC	17.6	-7.0	60.5*	5.2	5.5	39.1*	58.8*	21.5*	47.7*
COc1ccc(C(CNC(=O)C(Cc2ccccc2)NC(N)=O)N(C)C)cc1 (stereo unspecified)	-3.6	2.6	103.2*	0.9	-1.2	5.8	-2.1	0.9	1.8
COC(=O)c1ccccc1NC(=O)COC(=O)/C=C/c1cccs1	8.2	6.9	59.6*	2.5	-9.8	20.9	36.6	4.1	1.3
CC(NC(=O)c1ccc(CS(=O)(=O)c2ccc(Cl)cc2)o1)c1ccc2c(c1)OCCO2 (stereo unspecified)	19.0	-10.6	59.0*	27.8	18.2	31.8*	52.9*	11.5	9.5
COc1ccc(Nc2cc(C(=O)NCc3ccco3)c3ccccc3n2)c(OC)c1	8.1	-14.1	50.8*	15.2	-1.7	9.1	23.6	6.3	3.4
Nc1ccc(-c2nc3cc([N+](=O)[O-])ccc3o2)cc1	4.8	-19.6	55.5*	6.5	10.4	20.1	19.1	2.6	-2.7
O=C(Nc1ccc2c(c1)CCCN2C(=O)c1cccs1)c1c(F)cccc1Cl	1.4	-8.1	59.3*	15.5	2.0	22.0*	43.4	7.7	13.2
CN(Cc1nc2ccccc2c(=O)[nH]1)C(=O)c1ccccc1OCc1ccc(Cl)cc1	7.0	2.0	21.1	7.8	-1.9	x	x	x	x
O=C(Cc1cccs1)Nc1cccc(-c2nc3cc4ccccc4cc3[nH]2)c1	8.3	-13.4	74.3*	8.8	15.8	34.3*	43.7	5.6	0.2
CC1=C(SCc2ccccc2)C(=O)c2ccccc2C1=O	7.8	0.8	16.1	7.0	8.0	x	x	x	x
Cc1cccc(/C=C/C(=O)c2ccc([N+](=O)[O-])o2)c1	36.6	1.4	33.1	0.3	8.7	x	x	x	x
CCOC(=O)Cc1csc(SCC(=O)Nc2cccc(Cl)c2)n1	8.6	-4.4	24.9	10.0	3.3	x	x	x	x
COc1cc2c(cc1OC)CN(C(=O)c1cccc(S(=O)(=O)N3CCc4ccccc43)c1)CC2	-2.3	-0.5	-9.1	3.4	-0.9	x	x	x	x
COc1ccc(-c2cc(C(=O)Nc3c(C)n(C)n(-c4ccccc4)c3=O)c3ccccc3n2)cc1	14.7	-11.4	58.5*	21.7	-11.7	25.6*	40.1	7.8	8.1

From PubChem BioAssay
